# Assay results from different studies.
# Each line is one published result; the experiments were not run side by side.
SMILES,tested on,test,system,setting,measurement,value
CCOC(=O)c1ccc(-n2c(C)cc(/C=C/c3ccc(OCC)cc3)c(C#N)c2=O)cc1,HepG2,"cell growth or viability, MTT",,"25 µM, 24 h",viability,72%
Fc1cccc(F)c1-c1nc(N2CCC(c3ccccn3)C2)c2ccccc2n1 (stereo not drawn),Trypanosoma cruzi,"parasite growth, imaging",U2OS,"intracellular, amastigote",IC50,9.7 µM
COc1ccc(NCC(=O)Nc2c(C#N)sc(Nc3ccccc3)c2C(=O)Nc2ccc(OC)cc2)cc1,HepG2,"cell growth or viability, SRB",,"10 nM, 48 h",viability,91.1%
CCN1CCc2c(sc(NC(=O)c3cc(C(F)(F)F)cc(C(F)(F)F)c3)c2C(=O)NCc2ccc(C)cc2)C1,Mycobacterium tuberculosis,"microbial growth, resazurin",H37RV,,MIC,350 µM
Cn1nccc1-c1nc(N2CCC(c3ccccn3)C2)c2ccccc2n1 (stereo not drawn),Trypanosoma cruzi,"parasite growth, imaging",U2OS,"intracellular, amastigote",IC50,16.4 µM
CCOC(=O)c1ccc(-n2c(C)cc(C)c(C#N)c2=O)cc1,HepG2,"cell growth or viability, MTT",,"12.5 µM, 24 h",viability,76.1%
CCCCNC(=O)c1c(N)sc2c1CCN(CC)C2,Mycobacterium tuberculosis,"microbial growth, resazurin",H37RV,7 days,MIC,> 300 µM
COc1ccc(NC(=O)c2c(Nc3ccccc3)sc(C#N)c2NC(=O)CNc2ccccc2)cc1,HepG2,"cell growth or viability, SRB",,"1 µM, 48 h",viability,88.6%
CCOC(=O)c1c(NC(=O)c2c(F)c(F)c(F)c(F)c2F)sc2c1CCCC2,Mycobacterium tuberculosis,"microbial growth, resazurin",H37RV,,MIC,< 50 µM
COc1ccc(NC(=O)c2c(Nc3ccccc3)sc(C#N)c2NC(=O)CNc2ccc(Cl)cc2)cc1,HepG2,"cell growth or viability, SRB",,"10 nM, 48 h",viability,86.1%
c1ccc(C2CCN(c3nc(-c4cnn5cccnc45)nc4ccccc34)C2)nc1 (stereo not drawn),Trypanosoma cruzi,"parasite growth, imaging",U2OS,"intracellular, amastigote",IC50,1.11 µM
Nc1sc(-c2ccccc2)cc1C(=O)NC12CC3CC(CC(C3)C1)C2,Mycobacterium tuberculosis,"microbial growth, resazurin",H37RV,,MIC,> 200 µM
